The source of these data is ChEMBL document CHEMBL2331221, “Potent elastase inhibitors from cyanobacteria: structural basis and mechanisms mediating cytoprotective and anti-inflammatory effects in bronchial epithelial cells” (J Med Chem, 2013).

Assay [1] concerns the target Vitamin K-dependent protein C (Homo sapiens) (UniProt P04070). As to the kind of experiment: Inhibition of Activated Protein C (unknown origin) using Boc-DVLR-ANSNH-C4H9 substrate assessed as residual activity at 10 uM incubated for 15 mins prior to substrate addition measured for 2 hrs. In a few lines: (§1)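 Protease panel screen: enzyme and test inhibitor preincubated 15 min in the enzyme's reaction buffer, then substrate added. Reaction followed for 2 h, and activity was taken from the initial linear portion of the progress-curve slope. Enzyme, substrate, buffer and detection conditions for each target are given only in the paper's supporting table.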

The target in assay [2] is Plasma kallikrein (Homo sapiens) (UniProt P03952). Put plainly: Inhibition of Plasma Kallikrein (unknown origin) using Z-FR-AMC substrate assessed as residual activity at 10 uM incubated for 15 mins prior to substrate addition measured for 2 hrs. In a few lines:
(§2)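 Protease panel screen: enzyme and inhibitor preincubated 15 min in reaction buffer, then substrate added; reaction followed for 2 h and the initial linear part of the progress curve used for activity. Enzyme, substrate, buffer and detection details are given only in a supporting table.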

For assay [3], the target named is Collagenase 3 (Homo sapiens) (UniProt P45452). Put plainly: Inhibition of MMP13 (unknown origin) using (5-FAM/QXLTM) FRET peptide substrate assessed as residual activity at 10 uM incubated for 15 mins prior to substrate addition measured for 2 hrs. The gist of the method:
as §1

Assay [4] addresses Neutrophil collagenase (Homo sapiens) (UniProt P22894). As to the kind of experiment: Inhibition of MMP8 (unknown origin) using (5-FAM/QXLTM) FRET peptide substrate assessed as residual activity at 10 uM incubated for 15 mins prior to substrate addition measured for 2 hrs. The gist of the method: as §2
The nature of assay [5]: Inhibition of Hepatitis C virus NS3/4A protease using Anaspec EnzoLyte substrate incubated for 15 mins prior to substrate addition measured for 2 hrs. Also noted: species or system Hepacivirus hominis. The gist of the method: as §1
Assay [6] has as its target Granzyme B (Homo sapiens) (UniProt P10144). Put plainly: Inhibition of Granzyme B (unknown origin) using Ac-IEPD-AMC substrate assessed as residual activity at 10 uM incubated for 15 mins prior to substrate addition measured for 2 hrs. In a few lines:
as §1

Assay [7] is filed under the species Homo sapiens. As to the kind of experiment: Inhibition of human pancreatic chymotrypsin assessed as proteolysis using N-succinyl-Ala-Ala-Pro-Phe-p-nitroanilide substrate incubated at 10 uM for 30 mins prior to substrate addition. Further details: scale not given: the % may be the effect or the level left. In a few lines:
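Pancreatic chymotrypsin, bovine at 100 μg/mL or human at 50 μg/mL; reaction buffer, enzyme and inhibitor (DMSO) incubated 30 min at room temperature, then substrate added (bovine: N-succinyl-Gly-Gly-Phe-pNA; human: N-succinyl-Ala-Ala-Pro-Phe-pNA). Absorbance read at 405 nm; activity from reaction slope relative to solvent control.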

Assay [8] addresses T1, Neutrophil elastase (Homo sapiens) (UniProt P08246).
T1 sequence (whole entry): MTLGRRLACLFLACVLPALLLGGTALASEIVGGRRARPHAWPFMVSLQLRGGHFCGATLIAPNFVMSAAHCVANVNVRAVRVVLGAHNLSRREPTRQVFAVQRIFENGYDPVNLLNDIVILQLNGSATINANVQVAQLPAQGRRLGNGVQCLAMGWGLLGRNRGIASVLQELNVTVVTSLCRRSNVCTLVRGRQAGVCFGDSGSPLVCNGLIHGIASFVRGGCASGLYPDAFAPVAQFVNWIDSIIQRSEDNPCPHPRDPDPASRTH
Particulars: 10 uM.

In assay [9] the target is Dipeptidyl peptidase 9 (Homo sapiens) (UniProt Q86TI2). Put plainly: Inhibition of DPP9 (unknown origin) using H-GP-AMC substrate assessed as residual activity at 10 uM incubated for 15 mins prior to substrate addition measured for 2 hrs. The gist of the method:
as §1

The target in assay [10] is Kallikrein-5 (Homo sapiens, UniProt Q9Y337). Put plainly: Inhibition of Kallikrein-5 (unknown origin) using Z-VVR-AMC substrate incubated for 15 mins prior to substrate addition measured for 2 hrs. In a few lines: as §1
Sequence of Kallikrein-5 (Q9Y337 whole entry): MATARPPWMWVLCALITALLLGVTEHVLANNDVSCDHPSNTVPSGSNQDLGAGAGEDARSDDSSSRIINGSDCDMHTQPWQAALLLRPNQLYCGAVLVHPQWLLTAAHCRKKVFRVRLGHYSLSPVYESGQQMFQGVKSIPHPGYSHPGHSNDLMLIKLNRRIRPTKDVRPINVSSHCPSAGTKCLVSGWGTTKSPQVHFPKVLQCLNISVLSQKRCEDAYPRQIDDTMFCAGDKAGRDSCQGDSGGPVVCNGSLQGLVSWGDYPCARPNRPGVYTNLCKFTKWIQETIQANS
In assay [11] the target is Cathepsin B (Homo sapiens) (UniProt P07858). As to the kind of experiment: Inhibition of Cathepsin B (unknown origin) using Z-FR-AMC substrate assessed as residual activity at 10 uM incubated for 15 mins prior to substrate addition measured for 2 hrs. The gist of the method:
as §1

Assay [12] addresses Caspase-10 (Homo sapiens) (UniProt Q92851). As to the kind of experiment: Inhibition of Caspase 10 (unknown origin) using Ac-LEHD-AMC substrate assessed as residual activity at 10 uM incubated for 15 mins prior to substrate addition measured for 2 hrs. The gist of the method: as §1
For assay [13], the target named is Macrophage metalloelastase (Homo sapiens) (UniProt P39900). Put plainly: Inhibition of MMP12 (unknown origin) using (5-FAM/QXLTM) FRET peptide substrate assessed as residual activity at 10 uM incubated for 15 mins prior to substrate addition measured for 2 hrs. The gist of the method:
as §1

Assay [14] deals with Cathepsin G (Homo sapiens) (UniProt P08311). Put plainly: Inhibition of Cathepsin G (unknown origin) using Suc-AAPF-AMC substrate assessed as residual activity at 10 uM incubated for 15 mins prior to substrate addition measured for 2 hrs. In a few lines:
as §1

In assay [15] the target is T1, Neutrophil elastase (Homo sapiens). Particulars: BEAS2B, 100 uM.
The target of assay [16] is Disintegrin and metalloproteinase domain-containing protein 17 (Homo sapiens) (UniProt P78536). Put plainly: Inhibition of TACE (unknown origin) using MCA-PLAQAV-Dpa-RSSSR-NH2 substrate assessed as residual activity at 10 uM incubated for 15 mins prior to substrate addition measured for 2 hrs. The gist of the method:
as §2

Assay [17] addresses T1, Neutrophil elastase (Homo sapiens). Conditions: 10 uM. The source holds these as a separate data set.
The target of assay [18] is Dipeptidyl peptidase 1 (Homo sapiens) (UniProt P53634). As to the kind of experiment: Inhibition of Cathepsin C (unknown origin) using Z-FR-AMC substrate assessed as residual activity at 10 uM incubated for 15 mins prior to substrate addition measured for 2 hrs. In a few lines:
as §1

Assay [19] deals with Cathepsin Z (Homo sapiens) (UniProt Q9UBR2). Put plainly: Inhibition of Cathepsin X/Z (unknown origin) using MCA-RPPGFSAFK(Dnp) substrate assessed as residual activity at 10 uM incubated for 15 mins prior to substrate addition measured for 2 hrs. The gist of the method: as §1
Sequence of Cathepsin Z (Homo sapiens) (Q9UBR2 whole entry): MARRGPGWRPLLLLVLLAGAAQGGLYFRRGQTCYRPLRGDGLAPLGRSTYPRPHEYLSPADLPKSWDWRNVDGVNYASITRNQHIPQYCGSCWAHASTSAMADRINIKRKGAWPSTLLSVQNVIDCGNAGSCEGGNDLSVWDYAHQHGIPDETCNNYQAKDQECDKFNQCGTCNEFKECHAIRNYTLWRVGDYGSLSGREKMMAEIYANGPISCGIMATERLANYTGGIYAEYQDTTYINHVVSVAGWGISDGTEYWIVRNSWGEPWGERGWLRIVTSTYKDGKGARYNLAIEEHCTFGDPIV
Assay [20] addresses Kallikrein-12 (Homo sapiens, UniProt Q9UKR0). Put plainly: Inhibition of Kallikrein-12 (unknown origin) using VPR-AMC substrate incubated for 15 mins prior to substrate addition measured for 2 hrs. In a few lines:
as §1

The target of assay [21] is Cathepsin K (Homo sapiens) (UniProt P43235). Put plainly: Inhibition of Cathepsin K (unknown origin) using Z-GPR-AMC substrate assessed as residual activity at 10 uM incubated for 15 mins prior to substrate addition measured for 2 hrs. In a few lines: as §1
Sequence of Cathepsin K (Homo sapiens) (P43235 whole entry): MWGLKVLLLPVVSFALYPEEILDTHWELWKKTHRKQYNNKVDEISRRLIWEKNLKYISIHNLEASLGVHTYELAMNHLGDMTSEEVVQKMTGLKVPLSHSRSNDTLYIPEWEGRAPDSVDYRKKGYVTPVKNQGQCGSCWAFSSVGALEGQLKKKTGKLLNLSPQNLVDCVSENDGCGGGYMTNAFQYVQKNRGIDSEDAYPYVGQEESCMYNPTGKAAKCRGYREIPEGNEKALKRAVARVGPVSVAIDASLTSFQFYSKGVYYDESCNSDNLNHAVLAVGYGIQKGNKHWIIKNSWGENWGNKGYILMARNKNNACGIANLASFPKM
Assay [22] deals with Beta-secretase 1 (Homo sapiens) (UniProt P56817). As to the kind of experiment: Inhibition of BACE1 (unknown origin) using MCA-SEVNLDAEFRK(Dnp)-RR-NH2 substrate assessed as residual activity at 10 uM incubated for 15 mins prior to substrate addition measured for 2 hrs. The gist of the method:
as §1

Assay [23] addresses Coagulation factor VII (Homo sapiens) (UniProt P08709). As to the kind of experiment: Inhibition of Factor-7a (unknown origin) using Z-VVR-AMC substrate assessed as residual activity at 10 uM incubated for 15 mins prior to substrate addition measured for 2 hrs. The gist of the method: as §1
Assay [24] deals with Dipeptidyl peptidase 8 (Homo sapiens) (UniProt Q6V1X1). As to the kind of experiment: Inhibition of DPP8 (unknown origin) using H-GP-AMC substrate assessed as residual activity at 10 uM incubated for 15 mins prior to substrate addition measured for 2 hrs. The gist of the method:
as §1

The structures appear in SMILES notation. The source made the active and inactive calls. The rule behind the calls is not given here. Bounds are passed on as bounds.

Sequence of Macrophage metalloelastase (Homo sapiens) (P39900 106-470 limits assumed): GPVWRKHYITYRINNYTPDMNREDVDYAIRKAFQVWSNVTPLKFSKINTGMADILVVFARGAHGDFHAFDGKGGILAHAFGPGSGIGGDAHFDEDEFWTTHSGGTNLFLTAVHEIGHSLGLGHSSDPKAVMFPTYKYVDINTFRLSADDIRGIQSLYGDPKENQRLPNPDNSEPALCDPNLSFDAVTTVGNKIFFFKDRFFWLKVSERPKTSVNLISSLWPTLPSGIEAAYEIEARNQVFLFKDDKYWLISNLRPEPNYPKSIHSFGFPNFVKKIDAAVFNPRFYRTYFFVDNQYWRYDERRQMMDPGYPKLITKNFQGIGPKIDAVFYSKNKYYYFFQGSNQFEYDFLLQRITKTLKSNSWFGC
Sequence of Dipeptidyl peptidase 1 (Homo sapiens) (P53634 25-134 limits assumed): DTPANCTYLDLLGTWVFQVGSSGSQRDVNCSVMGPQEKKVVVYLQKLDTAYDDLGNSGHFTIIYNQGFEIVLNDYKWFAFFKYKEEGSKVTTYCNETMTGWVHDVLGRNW
Sequence of Dipeptidyl peptidase 1 (Homo sapiens) (P53634 231-394 limits assumed): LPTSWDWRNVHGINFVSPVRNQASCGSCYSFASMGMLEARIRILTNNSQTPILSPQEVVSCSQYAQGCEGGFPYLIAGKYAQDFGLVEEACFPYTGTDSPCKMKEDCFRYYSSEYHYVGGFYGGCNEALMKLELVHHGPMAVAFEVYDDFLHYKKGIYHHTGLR
Sequence of Dipeptidyl peptidase 1 (Homo sapiens) (P53634 395-463 limits assumed): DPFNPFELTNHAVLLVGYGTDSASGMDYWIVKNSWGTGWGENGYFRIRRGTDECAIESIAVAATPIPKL
Sequence of Beta-secretase 1 (Homo sapiens) (P56817 whole entry): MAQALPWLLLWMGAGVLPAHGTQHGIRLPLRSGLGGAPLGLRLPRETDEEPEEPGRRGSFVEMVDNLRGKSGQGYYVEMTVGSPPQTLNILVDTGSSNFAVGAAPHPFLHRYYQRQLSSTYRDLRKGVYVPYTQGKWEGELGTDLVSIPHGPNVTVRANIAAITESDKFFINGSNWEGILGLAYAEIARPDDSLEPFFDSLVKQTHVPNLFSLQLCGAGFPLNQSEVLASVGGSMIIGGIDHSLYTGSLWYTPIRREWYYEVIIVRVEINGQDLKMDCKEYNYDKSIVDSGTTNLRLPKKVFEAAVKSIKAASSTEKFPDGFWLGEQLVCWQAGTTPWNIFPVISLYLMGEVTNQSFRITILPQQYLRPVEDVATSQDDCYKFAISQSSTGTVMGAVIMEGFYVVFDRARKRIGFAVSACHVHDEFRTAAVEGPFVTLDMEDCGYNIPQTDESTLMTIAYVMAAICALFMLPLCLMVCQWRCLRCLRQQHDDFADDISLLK
Sequence of Cathepsin G (Homo sapiens) (P08311 whole entry): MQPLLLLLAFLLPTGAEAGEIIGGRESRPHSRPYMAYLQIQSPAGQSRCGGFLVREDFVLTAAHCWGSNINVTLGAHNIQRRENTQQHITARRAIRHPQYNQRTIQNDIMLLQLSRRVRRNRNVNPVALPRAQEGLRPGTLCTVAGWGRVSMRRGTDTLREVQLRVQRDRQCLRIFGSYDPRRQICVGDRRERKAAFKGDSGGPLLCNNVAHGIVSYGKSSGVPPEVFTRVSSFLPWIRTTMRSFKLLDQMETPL
Sequence of Coagulation factor VII (Homo sapiens) (P08709 61-212 limits assumed): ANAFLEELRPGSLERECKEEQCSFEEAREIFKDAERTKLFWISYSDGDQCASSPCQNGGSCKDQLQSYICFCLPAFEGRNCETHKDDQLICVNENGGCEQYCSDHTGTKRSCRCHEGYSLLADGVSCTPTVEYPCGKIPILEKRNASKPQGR
Sequence of Coagulation factor VII (Homo sapiens) (P08709 213-466 limits assumed): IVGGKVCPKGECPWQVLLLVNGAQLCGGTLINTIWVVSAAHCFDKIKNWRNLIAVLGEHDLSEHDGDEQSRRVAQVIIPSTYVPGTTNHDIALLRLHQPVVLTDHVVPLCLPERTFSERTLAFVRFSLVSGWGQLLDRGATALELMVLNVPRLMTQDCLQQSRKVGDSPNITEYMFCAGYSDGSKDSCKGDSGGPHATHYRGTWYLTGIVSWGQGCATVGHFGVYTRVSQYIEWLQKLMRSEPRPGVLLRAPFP
Sequence of Neutrophil collagenase (Homo sapiens) (P22894 101-467 limits assumed): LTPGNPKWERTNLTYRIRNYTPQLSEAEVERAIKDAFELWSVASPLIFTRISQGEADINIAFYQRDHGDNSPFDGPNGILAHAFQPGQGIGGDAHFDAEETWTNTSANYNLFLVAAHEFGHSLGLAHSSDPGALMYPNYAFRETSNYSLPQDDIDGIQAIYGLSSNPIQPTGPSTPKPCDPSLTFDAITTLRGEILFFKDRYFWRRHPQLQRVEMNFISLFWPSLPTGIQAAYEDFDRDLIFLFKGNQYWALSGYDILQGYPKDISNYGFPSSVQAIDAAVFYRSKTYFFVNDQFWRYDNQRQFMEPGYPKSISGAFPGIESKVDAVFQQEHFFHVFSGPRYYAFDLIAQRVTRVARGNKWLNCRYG
Sequence of Disintegrin and metalloproteinase domain-containing protein 17 (Homo sapiens) (P78536 whole entry, the tested form may be a part): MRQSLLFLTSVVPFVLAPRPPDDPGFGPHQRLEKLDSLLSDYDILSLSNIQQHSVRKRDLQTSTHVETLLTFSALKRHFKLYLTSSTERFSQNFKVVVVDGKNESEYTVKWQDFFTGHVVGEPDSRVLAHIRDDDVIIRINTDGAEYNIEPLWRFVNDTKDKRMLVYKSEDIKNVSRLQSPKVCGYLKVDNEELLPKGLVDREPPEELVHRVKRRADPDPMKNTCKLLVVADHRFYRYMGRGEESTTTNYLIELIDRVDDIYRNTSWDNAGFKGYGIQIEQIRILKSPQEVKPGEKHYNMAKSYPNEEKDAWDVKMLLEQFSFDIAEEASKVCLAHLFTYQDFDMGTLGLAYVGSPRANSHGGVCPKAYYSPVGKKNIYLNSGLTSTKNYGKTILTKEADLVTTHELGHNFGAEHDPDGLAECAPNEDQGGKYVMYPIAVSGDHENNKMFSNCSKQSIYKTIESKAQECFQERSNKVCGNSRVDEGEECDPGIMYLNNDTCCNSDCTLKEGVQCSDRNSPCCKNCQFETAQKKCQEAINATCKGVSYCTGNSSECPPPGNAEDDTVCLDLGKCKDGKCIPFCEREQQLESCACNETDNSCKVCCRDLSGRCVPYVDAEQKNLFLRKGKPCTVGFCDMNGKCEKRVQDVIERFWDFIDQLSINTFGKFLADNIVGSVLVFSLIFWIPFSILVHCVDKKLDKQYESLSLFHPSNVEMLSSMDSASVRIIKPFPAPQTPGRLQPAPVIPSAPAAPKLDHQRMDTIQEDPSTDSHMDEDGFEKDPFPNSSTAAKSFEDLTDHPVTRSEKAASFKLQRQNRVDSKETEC
Sequence of Kallikrein-12 (Q9UKR0 whole entry): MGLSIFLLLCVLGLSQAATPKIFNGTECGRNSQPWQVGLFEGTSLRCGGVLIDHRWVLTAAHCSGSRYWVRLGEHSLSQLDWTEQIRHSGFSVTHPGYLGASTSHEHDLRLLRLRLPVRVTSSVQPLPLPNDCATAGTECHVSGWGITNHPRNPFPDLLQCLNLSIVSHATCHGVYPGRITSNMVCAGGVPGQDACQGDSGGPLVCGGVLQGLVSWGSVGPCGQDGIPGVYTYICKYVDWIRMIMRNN
Sequence of Caspase-10 (Homo sapiens) (Q92851 220-415 limits assumed): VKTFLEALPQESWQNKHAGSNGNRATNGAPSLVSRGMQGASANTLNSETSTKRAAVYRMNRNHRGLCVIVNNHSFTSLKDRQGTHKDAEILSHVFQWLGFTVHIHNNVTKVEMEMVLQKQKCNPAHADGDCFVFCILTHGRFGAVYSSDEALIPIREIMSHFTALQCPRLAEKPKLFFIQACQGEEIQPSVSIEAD
Sequence of Caspase-10 (Homo sapiens) (Q92851 416-521 limits assumed): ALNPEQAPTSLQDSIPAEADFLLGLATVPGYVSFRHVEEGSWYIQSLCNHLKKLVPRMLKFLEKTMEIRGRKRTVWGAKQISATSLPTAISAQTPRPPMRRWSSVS
Sequence of Granzyme B (Homo sapiens) (P10144 whole entry): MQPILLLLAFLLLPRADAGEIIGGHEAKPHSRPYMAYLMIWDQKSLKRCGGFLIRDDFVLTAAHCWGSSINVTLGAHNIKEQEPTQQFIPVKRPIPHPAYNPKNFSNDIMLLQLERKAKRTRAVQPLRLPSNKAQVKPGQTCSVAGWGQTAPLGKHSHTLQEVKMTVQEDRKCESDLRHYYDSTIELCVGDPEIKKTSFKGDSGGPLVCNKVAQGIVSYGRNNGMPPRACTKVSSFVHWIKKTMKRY

With `C/C=C1\NC(=O)[C@@H](NC(=O)[C@@H](NC(=O)[C@@H](COS(=O)(=O)[O-])OC)C(C)C)[C@@H](C)OC(=O)[C@H]([C@H](C)CC)NC(=O)[C@H](Cc2ccccc2)N(C)C(=O)[C@H](Cc2ccccc2)N2C(=O)[C@H](CC[C@H]2O)NC1=O.[Na+]` [Symplostatin 5], the Activity worked out at 100% in [1]; 50% in [2]; 100% in assay [3]; 100% in [4]; 100% in assay [6]; 53.4% in assay [7]. For the same molecule, the Activity in [9] stood at 100%; in [11], 100%; in assay [12] it was 100%; in [13] it was 100%; in assay [14] it was 50%; in assay [16], 100%. Further, the Activity in [18] amounted to 50%; in [19], 100%; in assay [21], 100%; in assay [22] it was 100%; in assay [23], 100%; in assay [24], 100%. Besides, the pIC50 in assay [5] is given as more than 5. In addition, the inhibition entry in [8] and in assay [15] was “inactive” each time. Also, the IC50 in assay [10] and in assay [20] was less than 10 µM in each case. Further, the inhibition result in assay [17] was “Active”.
